Source: PMC11310838 (RSC Advances, 2024)

What was measured:
Test in all cases: Sulforhodamine B
HEPG2 cell line = assay type: cell-based, human; settings: for inhibition at 100 µM: Homo sapiens, HepG2, 48 h, read-out: Percentage of cell growth inhibition at [100 μM] HEPG2
In short: (§1)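 Carcinoma lines came from the National Cancer Institute, Cairo, and were grown as monolayers in DMEM with 10% FBS and 1% penicillin–streptomycin. Final DMSO was ≤0.1% (v/v). Cells were treated for 48 h either at a single 100 μM dose (% growth inhibition) or at 0, 6.25, 12.5, 25 and 50 μM. SRB staining was read at 570 nm as % viability. IC50 came from dose–response curve fitting.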

HCT116 cell line = assay type: cell-based, human; settings: for inhibition at 100 µM: Homo sapiens, HCT-116, 48 h, read-out: Percentage of cell growth inhibition at [100 μM] HCT116
In short: as §1

MCF7 cell line = assay type: cell-based, human; settings: for inhibition at 100 µM: Homo sapiens, MCF7, 48 h, read-out: Percentage of cell growth inhibition at [100 μM] MCF7
In short: as §1

[1] = system: HDF cell line (Human Dermal Fibroblasts); assay type: cell-based; settings: 48 h; for inhibition at 100 µM: Homo sapiens, HDF, read-out: Percentage of cell growth inhibition at [100 μM] HDF
In short: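 Normal human dermal fibroblasts came from the National Cancer Institute, Cairo. Final DMSO was ≤0.1% (v/v). Cells were exposed to the test compound at a single 100 μM dose for 48 h. Growth inhibition was measured by the sulforhodamine-B method, with absorbance read at 570 nm and expressed as percentage of cell viability.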

[2] = single dose 100 μM, 48 h, SRB, mean ± SD

SMILES	inhibition at 100 µM (HEPG2 cell line) [%]	inhibition at 100 µM (HCT116 cell line) [%]	inhibition at 100 µM (MCF7 cell line) [%]	inhibition at 100 µM [1] [%]	IC50 (HEPG2 cell line; read-out: IC50 (μM) ± SD HEPG2, 48 h treatment, SRB) [µM]	Percentage of cell growth inhibition at [100 μM] HEPG2 (HEPG2 cell line; [2]) [%]	IC50 (HCT116 cell line; read-out: IC50 (μM) ± SD HCT116, 48 h treatment, SRB) [µM]	Percentage of cell growth inhibition at [100 μM] HCT116 (HCT116 cell line; [2]) [%]	IC50 (MCF7 cell line; read-out: IC50 (μM) ± SD MCF7, 48 h treatment, SRB) [µM]	Percentage of cell growth inhibition at [100 μM] MCF7 (MCF7 cell line; [2]) [%]	Percentage of cell growth inhibition at [100 μM] HDF ([1]; single dose 100 μM, SRB, normal cells, mean ± SD) [%]
Cc1nc(NN=Cc2ccc(OCC(=O)N3CCN(C(=O)COc4ccc(C=NNc5nc(C)c(N=Nc6ccc(F)cc6)s5)cc4)CC3)cc2)sc1N=Nc1ccc(F)cc1 [Compound 9c, 1,1′-(Piperazine-1,4-diyl)bis(2-(4-(((4-methyl-5-(4-fluorophenylazo)thiazol-2-yl)hydrazono)-methyl)phenoxy)ethanone)]	77.2 ± 3.1	87.2 ± 4.53	90.3 ± 1.3	67.7 ± 11.5							
O=C(COc1ccccc1C=NN=c1sc(-c2ccccc2)nn1-c1ccccc1)N1CCN(C(=O)COc2ccccc2C=NN=c2sc(-c3ccccc3)nn2-c2ccccc2)CC1 [Compound 13c, 1,1′-(Piperazine-1,4-diyl)bis(2-(2-(((3,5-diphenyl-1,3,4-thiadiazol-2(3H)-ylidene)hydrazono)-methyl)phenoxy)ethanone)]	68.8 ± 12.7	76.4 ± 5.38	86.2 ± 1.83	60.8 ± 3.09							
O=C(COc1ccc(C=NN=c2[nH]c(-c3ccccc3)cs2)cc1)N1CCN(C(=O)COc2ccc(C=NN=c3[nH]c(-c4ccccc4)cs3)cc2)CC1 [Compound 15a, 1,1′-(Piperazine-1,4-diyl)bis(2-(4-(((4-phenylthiazol-2(3H)-ylidene)hydrazineylidene)methyl)-phenoxy)ethanone)]	67.9 ± 7.03	78.1 ± 6.5	87.3 ± 1.63	50.2 ± 21.5							
Cc1nc(NN=Cc2ccc(OCC(=O)N3CCN(C(=O)COc4ccc(C=NNc5nc(C)c(N=Nc6ccc(Cl)cc6)s5)cc4)CC3)cc2)sc1N=Nc1ccc(Cl)cc1 [Compound 9d, 1,1′-(Piperazine-1,4-diyl)bis(2-(4-(((4-methyl-5-(4-chlorophenylazo)thiazol-2-yl)hydrazono)-methyl)phenoxy)ethanone)]	73.1 ± 5.28	89.1 ± 2.04	90.5 ± 1.99	57.7 ± 18							
COc1ccc(-c2csc(=NN=Cc3ccc(OCC(=O)N4CCN(C(=O)COc5ccc(C=NN=c6[nH]c(-c7ccc(OC)cc7)cs6)cc5)CC4)cc3)[nH]2)cc1 [Compound 15b, 1,1′-(Piperazine-1,4-diyl)bis(2-(4-(((4-(4-methoxyphenyl)thiazol-2(3H)-ylidene)hydrazineylidene)-methyl)phenoxy)ethanone)]	83.4 ± 9.48	21.8 ± 16.5	50.6 ± 10.2	48 ± 48.5							
O=C(COc1ccc(C=NN=c2[nH]c(-c3cc4ccccc4oc3=O)cs2)cc1)N1CCN(C(=O)COc2ccc(C=NN=c3[nH]c(-c4cc5ccccc5oc4=O)cs3)cc2)CC1 [Compound 15e, 1,1′-(Piperazine-1,4-diyl)bis(2-(4-(((4-(coumarin-3-yl)thiazol-2(3H)-ylidene)hydrazineylidene)-methyl)phenoxy)ethanone)]	74.4 ± 4.88	73.9 ± 4.08	68.4 ± 7.33	68.1 ± 10.1							
O=C(COc1ccccc1C=NN=c1sc(-c2ccc(Cl)cc2)nn1-c1ccccc1)N1CCN(C(=O)COc2ccccc2C=NN=c2sc(-c3ccc(Cl)cc3)nn2-c2ccccc2)CC1 [Compound 13d, 1,1′-(Piperazine-1,4-diyl)bis(2-(2-(((5-(4-chlorophenyl)-3-phenyl-1,3,4-thiadiazol-2(3H)-ylidene)-hydrazono)methyl)phenoxy)ethanone)]	80 ± 3.39	88.9 ± 1.38	86.4 ± 2.56	64 ± 10.8							
Cc1nc(NN=Cc2ccccc2OCC(=O)N2CCN(C(=O)COc3ccccc3C=NNc3nc(C)c(N=Nc4ccc(F)cc4)s3)CC2)sc1N=Nc1ccc(F)cc1 [Compound 9g, 1,1′-(Piperazine-1,4-diyl)bis(2-(2-(((4-methyl-5-(4-fluorophenylazo)thiazol-2-yl)hydrazono)-methyl)phenoxy)ethanone)]	91.8 ± 3.29	80.6 ± 7.04	88.7 ± 4.11	71.1 ± 21.6							
Cc1ccc(N=Nc2sc(NN=Cc3ccccc3OCC(=O)N3CCN(C(=O)COc4ccccc4C=NNc4nc(C)c(N=Nc5ccc(C)cc5)s4)CC3)nc2C)cc1 [Compound 9f, 1,1′-(Piperazine-1,4-diyl)bis(2-(2-(((4-methyl-5-(4-tolylazo)thiazol-2-yl)hydrazono)methyl)-phenoxy)ethanone)]	93.5 ± 2.07	85.4 ± 6.41	85.5 ± 2.11	78.3 ± 3.64							
Cc1nc(NN=Cc2ccccc2OCC(=O)N2CCN(C(=O)COc3ccccc3C=NNc3nc(C)c(N=Nc4ccc(Cl)cc4)s3)CC2)sc1N=Nc1ccc(Cl)cc1 [Compound 9h, 1,1′-(Piperazine-1,4-diyl)bis(2-(2-(((4-methyl-5-(4-chlorophenylazo)thiazol-2-yl)hydrazono)-methyl)phenoxy)ethanone)]	84 ± 3.07	77.7 ± 8.59	81 ± 7.44	56 ± 23.6							
COc1cccc2c1C(=O)c1c(O)c3c(c(O)c1C2=O)C[C@@](O)(C(=O)CO)C[C@@H]3O[C@H]1C[C@H](N)[C@H](O)[C@H](C)O1 [DOX, reference compound]					8.42 ± 1.7	89.09 ± 0.63	7.7 ± 1.5	82.77 ± 2.98	7.59 ± 1.4	86.37 ± 1.82	30.53 ± 9.75
Cc1nc(NN=Cc2ccccc2OCC(=O)N2CCN(C(=O)COc3ccccc3C=NNc3nc(C)c(N=Nc4ccc([N+](=O)[O-])cc4)s3)CC2)sc1N=Nc1ccc([N+](=O)[O-])cc1 [Compound 9j, 1,1′-(Piperazine-1,4-diyl)bis(2-(2-(((4-methyl-5-(4-nitrophenylazo)thiazol-2-yl)hydrazono)-methyl)phenoxy)ethanone)]	83.1 ± 7.22	87.7 ± 4.3	71.4 ± 20.5	12 ± 6.04							
NC(=S)NN=Cc1ccc(OCC(=O)N2CCN(C(=O)COc3ccc(C=NNC(N)=S)cc3)CC2)cc1 [Compound 7a, 1,1′-(Piperazine-1,4-diyl)bis(2-(4-(2-carbamothioylhydrazono)methylphenoxy)ethanone)]	83.3 ± 7.47	86.2 ± 5.33	85.3 ± 5.2	45.1 ± 30.1							
O=C(COc1ccccc1C=NN=c1[nH]c(-c2cc3ccccc3oc2=O)cs1)N1CCN(C(=O)COc2ccccc2C=NN=c2[nH]c(-c3cc4ccccc4oc3=O)cs2)CC1 [Compound 15h, 1,1′-(Piperazine-1,4-diyl)bis(2-(2-(((4-(coumarin-3-yl)thiazol-2(3H)-ylidene)hydrazineylidene)-methyl)phenoxy)ethanone)]	70.1 ± 8.68	36.4 ± 13.8	46.7 ± 11.3	44 ± 51.5							
O=C(COc1ccc(C=NN=c2sc(-c3ccccc3)nn2-c2ccccc2)cc1)N1CCN(C(=O)COc2ccc(C=NN=c3sc(-c4ccccc4)nn3-c3ccccc3)cc2)CC1 [Compound 13a, 1,1′-(Piperazine-1,4-diyl)bis(2-(4-(((3,5-diphenyl-1,3,4-thiadiazol-2(3H)-ylidene)hydrazono)-methyl)phenoxy)ethanone)]	71.4 ± 4.92	78.1 ± 5.78	88.2 ± 1.88	52.5 ± 14.8							
